Active and inactive are the calls of the source.
Key:
[1] = biological target: T1, Sodium- and chloride-dependent glycine transporter 2 (Homo sapiens, UniProt Q9Y345); assay: Reversible non-competitive inhibition of human GlyT2a expressed in Xenopus laevis oocytes by two-electrode voltage clamp electrophysiology; assay type: cell-based
T1 sequence (Q9Y345 whole entry): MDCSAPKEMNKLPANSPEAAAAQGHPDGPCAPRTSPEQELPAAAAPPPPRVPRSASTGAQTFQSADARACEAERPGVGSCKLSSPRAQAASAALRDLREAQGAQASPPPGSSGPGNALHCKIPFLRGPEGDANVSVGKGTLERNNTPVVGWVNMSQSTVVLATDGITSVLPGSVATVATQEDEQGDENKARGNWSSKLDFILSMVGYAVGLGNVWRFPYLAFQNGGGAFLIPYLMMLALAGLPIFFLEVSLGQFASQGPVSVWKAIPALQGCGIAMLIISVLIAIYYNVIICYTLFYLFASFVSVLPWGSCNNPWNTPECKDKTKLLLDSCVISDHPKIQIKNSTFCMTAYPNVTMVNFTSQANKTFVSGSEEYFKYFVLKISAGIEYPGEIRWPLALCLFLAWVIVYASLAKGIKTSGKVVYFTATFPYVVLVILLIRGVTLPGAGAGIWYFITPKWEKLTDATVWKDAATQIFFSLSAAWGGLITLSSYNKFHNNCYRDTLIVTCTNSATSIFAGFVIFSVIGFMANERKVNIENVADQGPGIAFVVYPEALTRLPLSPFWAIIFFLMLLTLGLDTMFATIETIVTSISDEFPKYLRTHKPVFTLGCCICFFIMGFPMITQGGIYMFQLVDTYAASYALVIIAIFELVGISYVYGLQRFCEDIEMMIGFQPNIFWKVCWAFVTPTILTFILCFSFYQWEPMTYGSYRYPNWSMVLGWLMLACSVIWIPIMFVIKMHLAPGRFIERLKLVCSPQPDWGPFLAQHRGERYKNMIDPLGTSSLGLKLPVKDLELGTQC
Outline: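 Xenopus laevis stage V-VI oocytes injected with 4.6 ng GlyT2 cRNA, kept 2-5 days at 16-18 °C in ND96 (pH 7.55). Two-electrode voltage clamp at -60 mV. Glycine concentration responses recorded without inhibitor, then after 2 min pre-application of inhibitor (10 nM, 30 nM or 1 μM) in ND96. Currents normalised per cell to Imax at 300 μM glycine without inhibitor; EC50 and Imax compared by ANOVA.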

[2] = biological target: T1, Sodium- and chloride-dependent glycine transporter 2; assay: Inhibition of recombinant human GlyT2a expressed in Xenopus laevis oocytes assessed as reduction in channel current by two-electrode voltage clamp electrophysiology; assay type: cell-based
[3] = Degradation half life in rat plasma at 1000 ng/ml by LC-MS/MS analysis; assay type: ADME, cell-free
Outline: (§1)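 Pooled human plasma (3 donors) or pooled male Sprague-Dawley rat plasma, thawed at 37°C. Spiked to a nominal 1000 ng/mL final (0.2% DMSO, 0.4% acetonitrile final) and incubated at 37°C. Aliquots were snap-frozen at time points over 4 h (n=3 per time point). Quantified by LC-MS against a same-species blank-plasma calibration with a leucine enkephalin internal standard.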

[4] = Degradation half life in human plasma at 1000 ng/ml by LC-MS/MS analysis; assay type: ADME, cell-free; outline: as §1
[5] = Drug degradation in human plasma at 1000 ng/ml measured over 240 mins by LC-MS/MS analysis; assay type: ADME, cell-free; conditions: read-out: Drug degradation; outline: as §1
[6] = biological target: T2, Sodium- and chloride-dependent glycine transporter 2 (Homo sapiens) (UniProt Q9Y345); assay: Inhibition of recombinant human GlyT2a expressed in Xenopus laevis oocytes assessed as reduction in channel current by two-electrode voltage clamp electrophysiology relative to control; assay type: cell-based
T2 sequence (whole entry): T1 sequence (Q9Y345 whole entry)

[7] = biological target: T3, Sodium- and chloride-dependent glycine transporter 1 (Homo sapiens, UniProt P48067); assay: Inhibition of recombinant human GlyT1b expressed in Xenopus laevis oocytes assessed as reduction in channel current by two-electrode voltage clamp electrophysiology; assay type: cell-based
T3 sequence (P48067 whole entry): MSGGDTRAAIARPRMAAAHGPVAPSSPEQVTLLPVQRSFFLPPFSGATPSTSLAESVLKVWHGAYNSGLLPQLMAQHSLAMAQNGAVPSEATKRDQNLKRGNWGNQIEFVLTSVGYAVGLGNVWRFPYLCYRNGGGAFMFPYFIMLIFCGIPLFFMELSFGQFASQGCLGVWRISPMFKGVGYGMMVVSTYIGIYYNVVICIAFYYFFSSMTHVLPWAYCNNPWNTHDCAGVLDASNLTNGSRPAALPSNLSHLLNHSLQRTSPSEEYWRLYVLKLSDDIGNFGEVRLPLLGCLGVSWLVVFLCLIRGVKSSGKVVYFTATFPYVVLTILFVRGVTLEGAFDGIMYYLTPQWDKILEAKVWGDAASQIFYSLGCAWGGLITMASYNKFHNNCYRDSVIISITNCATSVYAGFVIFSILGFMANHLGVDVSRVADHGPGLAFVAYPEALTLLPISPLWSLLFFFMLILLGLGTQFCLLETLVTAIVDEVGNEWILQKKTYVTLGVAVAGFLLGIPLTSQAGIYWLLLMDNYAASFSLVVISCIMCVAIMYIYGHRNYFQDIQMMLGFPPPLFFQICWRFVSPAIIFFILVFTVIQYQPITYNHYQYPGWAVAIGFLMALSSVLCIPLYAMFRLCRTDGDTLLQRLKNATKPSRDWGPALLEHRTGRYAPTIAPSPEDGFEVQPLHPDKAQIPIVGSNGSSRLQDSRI

[8] = Degradation half life in rat liver microsomes at 1 uM by LC-MS/MS analysis; assay type: ADME, Microsome
Outline: (§2)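 Human or rat liver microsomes (0.4 mg/mL protein final) in 0.1 M phosphate buffer pH 7.4 with 1 μM compound at 37°C. Reaction started with an NADPH-regenerating system plus MgCl2. Samples were quenched with ice-cold acetonitrile at time points over 60 min. Remaining parent was measured by LC-MS, and the first-order depletion rate constant came from an exponential decay fit.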

[9] = biological target: T2, Sodium- and chloride-dependent glycine transporter 2 (Homo sapiens); assay: Inhibition of recombinant human GlyT2a expressed in Xenopus laevis oocytes assessed as reduction in channel current at 30 nM by two-electrode voltage clamp electrophysiology; assay type: cell-based
Outline: (§3)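 GlyT2-expressing oocytes under two-electrode voltage clamp at -60 mV. Glycine concentration responses were run first without inhibitor, then after 2 min pre-application of inhibitor (10 nM, 30 nM or 1 μM) in ND96, followed by increasing glycine. Plateau currents were normalised to each cell's Imax at 300 μM glycine without inhibitor. ANOVA was applied to EC50 and Imax.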

[10] = biological target: T2, Sodium- and chloride-dependent glycine transporter 2 (Homo sapiens); assay: Inhibition of recombinant human GlyT2a expressed in Xenopus laevis oocytes assessed as reduction in channel current at 10 nM by two-electrode voltage clamp electrophysiology; assay type: cell-based; outline: as §3
[11] = biological target: T2, Sodium- and chloride-dependent glycine transporter 2 (Homo sapiens); assay: Inhibition of recombinant human GlyT2a expressed in Xenopus laevis oocytes assessed as reduction in channel current at 1 uM by two-electrode voltage clamp electrophysiology; assay type: cell-based; outline: as §3
[12] = biological target: T4, Sodium- and chloride-dependent glycine transporter 1 (Homo sapiens) (UniProt P48067); assay: Inhibition of recombinant human GlyT1b expressed in Xenopus laevis oocytes assessed as reduction in [3H]glycine uptake at 0.1 to 1 uM pretreated for 2 mins followed by [3H]glycine addition and measured after 30 mins by scintillation counting method; assay type: cell-based
T4 sequence (whole entry): T3 sequence (P48067 whole entry)

GlyT2 (Homo sapiens) = assay: Inhibition of recombinant human GlyT2a expressed in expressed in Xenopus laevis oocytes assessed as reduction in [3H]glycine uptake at 0.1 to 1 uM pretreated for 2 mins followed by [3H]glycine addition and measured after 30 mins by scintillation counting method
[13] = Drug degradation in human liver microsomes at 1 uM measured over 60 mins by LC-MS/MS analysis; assay type: ADME, Microsome; conditions: read-out: Drug degradation; outline: as §2
Rattus norvegicus = assay: Analgesic activity in Sprague-Dawley rat model of neuropathic pain assessed as reduction in allodynia at 30 mg/kg, ip administered as single dose measured after 90 mins post injection; assay type: functional, organism-based
Outline: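 Male Sprague-Dawley rats were tested 14 days after nerve-constriction surgery. Mechanical paw withdrawal threshold was measured with von Frey filaments (0.4–15.1 g) by the up-down method, bounded at 0.2 and 15 g. Rats got a single ip injection with vehicle of 1% DMSO, 10% Solutol HS15 in 0.9% saline. Testing ran at 15–360 min post-injection with Bonferroni comparisons against vehicle.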

[14] = Toxicity in Sprague-Dawley rat model of neuropathic pain assessed as induction of abdominal pain rat 30 mg/kg, ip administered as single dose measured up to 60 mins post injection; assay type: organism-based; conditions: in vivo, 1 h
Outline: (§4)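 Male Sprague-Dawley rats underwent chronic nerve constriction surgery, and neuropathic pain developed over 14 days. Rats were housed in groups of 4 and acclimatised to test chambers. Single ip injection of drug or vehicle (1% DMSO, 10% Solutol HS15 in 0.9% saline). Adverse behaviours were scored over the post-injection period alongside von Frey testing, with vehicle as comparison.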

[15] = biological target: T2, Sodium- and chloride-dependent glycine transporter 2 (Homo sapiens); assay: Slow reversible inhibition of recombinant human GlyT2a expressed in Xenopus laevis oocytes assessed as recovery of transport current at IC50 followed by compound wash out followed by glycine re-application at 5 mins intervals throughout wash time course and measured after 30 mins by two-electrode voltage clamp electrophysiology; assay type: cell-based; set-up: scale not given: the % may be the effect or the level left
[16] = Toxicity in Sprague-Dawley rat model of neuropathic pain assessed as induction of recumbent behaviour rat 30 mg/kg, ip administered as single dose measured up to 60 mins post injection; assay type: organism-based; conditions: in vivo, 1 h; outline: as §4
[17] = Toxicity in Sprague-Dawley rat model of neuropathic pain assessed as induction of writhing behaviour rat 30 mg/kg, ip administered as single dose measured up to 60 mins post injection; assay type: organism-based; conditions: in vivo, 1 h; outline: as §4

IC50 [2]	Imax [6]	IC50 [7]	Compound	IC50 [1]	other results
			CCCCC/C=C\C/C=C\C/C=C\C/C=C\CCCC(=O)NCCCC(=O)O [ARACHIDONOYL GABA]	12000 nM	
500 nM	66.8%	> 30000 nM	CCCCCCCC/C=C\CCCCCCCC(=O)NCC(=O)O [OLEOYL GLYCINE]	500 nM	t1/2 [3]: 0.45 h; t1/2 [4]: > 17.03 h; metabolised at 4 h, 1000 ng/ml [5]: < 15%
			CCCCC/C=C\C/C=C\C/C=C\C/C=C\CCCC(=O)NCC(=O)O [ARACHIDONOYL GLYCINE]	9000 nM	
			CCCCCCCCCCCCCCCC(=O)O[C@H](CC(=O)[O-])C[N+](C)(C)C	600 nM	
			CCCCCCCC/C=C\CCCCCCCC(=O)O[C@H](CC(=O)[O-])C[N+](C)(C)C	340 nM	
			CCCCC/C=C\C/C=C\C/C=C\C/C=C\CCCC(=O)N[C@@H](C)C(=O)O	9000 nM	
25.5 nM	86.8%	> 3000 nM	CCCCCCCC/C=C\CCCCCCCC(=O)N[C@@H](CCCCN)C(=O)O.Cl		t1/2 [3]: 1.43 h; t1/2 [8]: 0.9 h; Imax [9]: 62.4%; Imax [10]: 82.8%; Imax [11]: 30.2%; inhibition [12]: inactive; inhibition (GlyT2 (Homo sapiens)): Active; metabolised at 4 h, 1000 ng/ml [5]: < 15%; metabolised at 1 h, 1 µM [13]: < 15%
	93%		COc1cc(C(=O)NCC2(N(C)C)CCCC2)cc(OC)c1OCc1ccccc1		Activity (Rattus norvegicus): Active; Activity [14]: Toxic; Activity [15]: 35%; Activity [16]: Toxic; Activity [17]: Toxic
259 nM	68.6%	> 3000 nM	CCCCCCCC/C=C\CCCCCCCC(=O)N[C@H](CCSC)C(=O)O		
182 nM	58.2%	> 3000 nM	CCCCCCCC/C=C\CCCCCCCC(=O)N[C@@H](CN)C(=O)O		
54.6 nM	86.2%	> 10000 nM	CCCCCCCC/C=C\CCCCCCCC(=O)N[C@@H](Cc1c[nH]c2ccccc12)C(=O)O		

From ChEMBL document CHEMBL4480400, “Development of an N-Acyl Amino Acid That Selectively Inhibits the Glycine Transporter 2 To Produce Analgesia in a Rat Model of Chronic Pain” (J Med Chem, 2019)
